One block for each molecule: values may come before it.
What was measured:
Hepatocyte [1] = experiment: Prodrug conversion in rat primary hepatocytes assessed as 2'-deoxy-2'-spirooxetane uridine triphosphate level per million cells at 62.5 uM after 4 hrs using radiolabelled compound by LC-MS/MS analysis; type: ADME, cell-based
In short: (§1)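 Study A: fresh primary hepatocyte cultures from mouse, rat, dog and human incubated with tritiated prodrug at 2 or 62.5 µM for 4 or 24 h. Triphosphate in cell lysates reported as pmol/million hepatocytes. Duplicate or single measurements.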

[2] = Drug metabolism in dog primary hepatocyte supernatant assessed as 1-((4R,5R,7R,8R)-8-hydroxy-7-(hydroxymethyl)-1,6-dioxaspiro[3.4]octan-5-yl)pyrimidine-2,4(1H,3H)-dione formation at 2 to 62.5 uM after 4 to 24 hrs using radiolabeled compound by HPLC analysis; type: ADME, cell-based, Canis lupus familiaris; conditions: hepatocytes
In short: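 Study A: primary cultured hepatocytes (mouse, rat, dog, human) incubated with 2 or 62.5 µM 5'-[3H]-labelled prodrug for 4 and 24 h. Cell lysates were analysed for triphosphate. Supernatants were protein-precipitated and profiled by HPLC with radioactivity detection. Cyclic monophosphate was also assessed by LC/MS/MS.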

Hepatocyte [3] = experiment: Prodrug conversion in human primary hepatocytes assessed as 2'-deoxy-2'-spirooxetane uridine triphosphate level per million cells at 62.5 uM after 24 hrs using radiolabelled compound by LC-MS/MS analysis; type: ADME, cell-based; in short: as §1
Hepatocyte [4] = experiment: Prodrug conversion in rat primary hepatocytes assessed as 2'-deoxy-2'-spirooxetane uridine triphosphate level per million cells at 2 uM after 24 hrs using radiolabelled compound by LC-MS/MS analysis; type: ADME, cell-based; in short: as §1
[5] = Prodrug conversion in dog primary hepatocytes assessed as 2'-deoxy-2'-spirooxetane uridine triphosphate level per million cells at 62.5 uM after 4 hrs using radiolabelled compound by LC-MS/MS analysis; type: ADME, cell-based, Canis lupus familiaris, Hepatocyte; in short: as §1
[6] = Half life in mouse liver at 50 mg/kg, po; type: ADME, organism-based
In short: (§2)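 Single oral dose of 50 mg/kg in 20% HP-β-cyclodextrin. Prodrug and triphosphate measured in plasma and liver over time (tlast 6–30 h). Half-life, Cmax, tmax and AUC0-last derived; liver/plasma ratio taken from AUC0-last. Prodrug data pooled from two independent studies.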

Hepatocyte [7] = experiment: Drug metabolism in human hepatocytes assessed as ((4R,5R,7R,8R)-5-(2,4-dioxo-3,4-dihydropyrimidin-1(2H)-yl)-8-hydroxy-1,6-dioxaspiro[3.4]octan-7-yl)methyl dihydrogen phosphate formation in presence of CYP3A4 inhibitor ketoconazole by LC-MS/MS analysis; type: ADME, cell-based
[8] = Cmax in rat plasma at 50 mg/kg, po; type: ADME, organism-based; set-up: dose 50 mg/kg, route oral
[9] = Ratio of AUC (0 to last) in mouse liver to AUC (0 to last) in mouse plasma; type: ADME; in short: as §2
Liver [10] = experiment: Cmax in mouse liver assessed as 2'-deoxy-2'-spirooxetane uridine triphosphate at 50 mg/kg, po; type: ADME, organism-based; set-up: dose 50 mg/kg, route oral; conditions: in vivo
Liver [11] = experiment: Half life in rat liver assessed as 2'-deoxy-2'-spirooxetane uridine triphosphate at 50 mg/kg, po; type: ADME, organism-based; conditions: in vivo; in short: as §2
Hepatocyte [12] = experiment: Prodrug conversion in human cryopreserved hepatocytes assessed as 2'-deoxy-2'-spirooxetane uridine triphosphate level per million cells at 10 uM after 8 hrs by LC-MS/MS analysis; type: ADME, cell-based
In short: (§3)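 Plated cryopreserved hepatocytes (study B) incubated with 10 µM unlabeled prodrug for 2, 8 or 24 h. Triphosphate measured in cell lysates and expressed as pmol/million hepatocytes. Quantification limit 2 ng/10^6 cells.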

Hepatocyte [13] = experiment: Drug level in human hepatocytes in presence of pan-CYP inhibitor 1-ABT by LC-MS/MS analysis; type: ADME, cell-based
Hepatocyte [14] = experiment: Drug metabolism in human hepatocytes assessed as ((4R,5R,7R,8R)-5-(2,4-dioxo-3,4-dihydropyrimidin-1(2H)-yl)-8-hydroxy-1,6-dioxaspiro[3.4]octan-7-yl)methyl dihydrogen phosphate formation in presence of CYP3A4 inhibitor ritonavir by LC-MS/MS analysis; type: ADME, cell-based
Plasma = experiment: Tlast in dog plasma at 50 mg/kg, po; type: ADME, organism-based, Canis lupus familiaris; conditions: in vivo
In short: (§4)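 Single oral dose of 50 mg/kg formulated in 20% HP-β-cyclodextrin. Prodrug and its triphosphate were measured in plasma and liver (ng/mL or ng/g) over time, and Cmax, tmax, AUC, tlast and t1/2 were derived. For some analytes, data from two independent studies are reported.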

Hepatocyte [15] = experiment: Prodrug conversion in mouse cryopreserved hepatocytes assessed as 2'-deoxy-2'-spirooxetane uridine triphosphate level per million cells at 10 uM after 24 hrs by LC-MS/MS analysis; type: ADME, cell-based; in short: as §3
[16] = AUC (0 to last) in rat plasma at 50 mg/kg, po; type: ADME, organism-based; set-up: dose 50 mg/kg, route oral, time 0 - last
In short: (§5)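 Oral dose 50 mg/kg, formulated in 20% HP-β-cyclodextrin. Prodrug and triphosphate were measured in plasma and liver (ng/mL or ng/g). Parameters derived were Cmax, tmax, AUC0-last, AUC0-inf and t1/2. Some prodrug data come from two independent studies.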

Mus musculus = experiment: Half life in homozygous cDNA-uPA chimeric SCID mouse bearing humanized hepatocytes infected with HCV assessed as 2'-deoxy-2'-spirooxetane uridine triphosphate at 50 to 200 mg/kg, po bid administered through gavage for 7 days; type: ADME, organism-based, Hepatocyte; conditions: 168 h
[17] = AUC (0 to last) in dog plasma at 50 mg/kg, po; type: ADME, organism-based, Canis lupus familiaris; set-up: dose 50 mg/kg, route oral, time 0 - last; in short: as §5
Hepatitis C virus = experiment: Antiviral activity against HCV genotype 1a infected in homozygous cDNA-uPA chimeric SCID mouse bearing humanized hepatocytes assessed as change in HCV RNA level in serum at 100 mg/kg, po qd administered through gavage for 7 days by RT-PCR method; type: functional, Hepacivirus hominis, subtype 1a, Hepatocyte
In short: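 Male chimeric SCID cDNA-uPA+/+ mice with human hepatocyte liver (≥70% replacement by blood human albumin) and serum HCV RNA >1.0×10^6 copies/mL the week before dosing. Oral gavage for 7 days in 20% HP-β-CD, 50-200 mg/kg QD or BID. Serum sampled pre-dose on days 1, 2, 3, 5 and 7. Real-time PCR; mean change in log10 copies/mL, day 7 vs day 1 pre-dose.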

Hepatocyte [18] = experiment: Prodrug conversion in rat cryopreserved hepatocytes assessed as 2'-deoxy-2'-spirooxetane uridine triphosphate level per million cells at 10 uM after 8 hrs by LC-MS/MS analysis; type: ADME, cell-based; in short: as §3
Hepatocyte [19] = experiment: Prodrug conversion in mouse cryopreserved hepatocytes assessed as 2'-deoxy-2'-spirooxetane uridine triphosphate level per million cells at 10 uM after 2 hrs by LC-MS/MS analysis; type: ADME, cell-based; in short: as §3
Hepatocyte [20] = experiment: Drug level in human hepatocytes treated with JNJ-54257099 in presence of CYP2C8 and CYP2C9 inhibitor montelukast by LC-MS/MS analysis; type: ADME, cell-based
CYP3A4 = CYP3A4 (Homo sapiens, UniProt P08684); experiment: Drug metabolism in baculovirus infected insect cell microsomes expressing human CYP3A4 assessed as CYP3A4-mediated half life at 22.7 uM; type: ADME
In short: (§6)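 Incubation at 22.7 µM with human CYP3A4 supersomes. Intrinsic clearance (µL/min.pmol P450) and half-life (min) were determined.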

Liver [21] = experiment: Tlast in mouse liver assessed as 2'-deoxy-2'-spirooxetane uridine triphosphate at 50 mg/kg, po; type: ADME, organism-based; conditions: in vivo; in short: as §4
Liver [22] = experiment: AUC (0 to last) in rat liver assessed as 2'-deoxy-2'-spirooxetane uridine triphosphate at 50 mg/kg, po; type: ADME, organism-based; conditions: in vivo; in short: as §5
Liver [23] = experiment: Tmax in dog liver assessed as 2'-deoxy-2'-spirooxetane uridine triphosphate at 50 mg/kg, po; type: ADME, organism-based, Canis lupus familiaris; conditions: in vivo; in short: as §4
Cytochrome P450 3A4 = Cytochrome P450 3A4 (Homo sapiens, UniProt P08684); experiment: Drug metabolism in baculovirus infected insect cell microsomes expressing human CYP3A4 assessed as CYP3A4-mediated intrinsic clearance per pmol CYP3A4 at 22.7 uM; type: ADME; conditions: recombinant enzyme; in short: as §6
Sequence of Cytochrome P450 3A4 (P08684 whole entry): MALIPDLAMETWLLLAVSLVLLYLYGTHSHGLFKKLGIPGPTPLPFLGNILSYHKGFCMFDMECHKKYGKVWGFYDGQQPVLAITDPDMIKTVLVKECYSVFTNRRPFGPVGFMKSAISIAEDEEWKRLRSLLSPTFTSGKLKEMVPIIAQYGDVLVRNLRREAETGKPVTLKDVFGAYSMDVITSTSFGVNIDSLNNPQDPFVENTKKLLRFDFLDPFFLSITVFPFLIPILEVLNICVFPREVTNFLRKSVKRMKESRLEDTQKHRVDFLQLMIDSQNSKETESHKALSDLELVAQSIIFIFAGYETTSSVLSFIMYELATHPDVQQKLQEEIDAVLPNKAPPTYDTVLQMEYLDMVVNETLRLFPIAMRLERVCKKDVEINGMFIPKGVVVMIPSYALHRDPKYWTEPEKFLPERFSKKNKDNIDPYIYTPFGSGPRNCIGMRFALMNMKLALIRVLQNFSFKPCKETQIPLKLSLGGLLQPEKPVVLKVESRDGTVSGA

Sequence of CYP3A4 (P08684 whole entry): as above

Drug metabolism (Hepatocyte [1]): 0.45 pmol
Drug metabolism [2]: metabolite_detected
Drug metabolism (Hepatocyte [3]): 0.38 pmol
Drug metabolism (Hepatocyte [4]): 0.027 pmol
Drug metabolism [5]: 0.035 pmol
SMILES: [3H]C1O[P@](=O)(OC(C)C)O[C@@H]2[C@@H]1O[C@@H](n1ccc(=O)[nH]c1=O)[C@@]21CCO1 (stereo partly drawn)

SMILES: CC(C)O[P@@]1(=O)OC[C@H]2O[C@@H](n3ccc(=O)[nH]c3=O)[C@@]3(CCO3)[C@@H]2O1
half-life [6]: 2.1 h
Drug metabolism (Hepatocyte [7]): metabolite_notdetected
Cmax [8]: 1290 ng/mL
Kp [9]: 0.57
Cmax (Liver [10]): 13633 ng/g
t1/2 (Liver [11]): 5.8 h
Drug metabolism (Hepatocyte [12]): 0.172 pmol
Drug uptake (Hepatocyte [13]): Active
Drug metabolism (Hepatocyte [14]): metabolite_notdetected
Tlast (Plasma): 24 h
Drug metabolism (Hepatocyte [15]): 0.519 pmol
AUC(0-t) [16]: 7330 ng·h/mL
t1/2 (Mus musculus): 3.9 h
AUC(0-t) [17]: 25600 ng·h/mL
Activity (Hepatitis C virus): -0.83
Drug metabolism (Hepatocyte [18]): 0.308 pmol
Drug metabolism (Hepatocyte [19]): 0.538 pmol
Drug uptake (Hepatocyte [20]): Active
half-life at 22.7 µM (CYP3A4): 2.18 h
Tlast (Liver [21]): 24 h
AUClast (Liver [22]): 719469 ng·h/g
Tmax (Liver [23]): 4 h
CL (Cytochrome P450 3A4): 0.058 µL/min
